In the EternaBench riboswitch data:

Test system: MS2 coat protein
Experiment: apparent Kd, MS2 coat protein; higher = weaker binding; RNA-MaP array; FMN 200 µM where present
Summary of the method: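 The apparent Kd comes from binding curves fitted cluster by cluster, filtered, and summarised as a median. Those curves followed SNAP-549-labelled MS2 coat protein from 0.7 or 1.5 nM, doubling to 3 µM, on Illumina sequencing-chip clusters where stalled E. coli RNA polymerase had transcribed the designs, without and then with constant ligand. The buffer was 100 mM Tris-HCl pH 7.5, 80 mM KCl, 4 mM MgCl2, BSA, DTT, yeast tRNA and Tween-20, and green signal was normalised to red-channel RNA signal and control-cluster median Fmax.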

[1] = designed as: ON switch for flavin mononucleotide, no ligand
[2] = ligand present: flavin mononucleotide, designed as: ON switch for flavin mononucleotide
[3] = designed as: OFF switch for flavin mononucleotide, no ligand
[4] = ligand present: flavin mononucleotide, designed as: OFF switch for flavin mononucleotide

Row | Sequence | apparent Kd [1] | apparent Kd [2] | apparent Kd [3] | apparent Kd [4]
1 | CCUAAGGACACAGGAUAUAGCGUGGUGGCCGGGCUCCAACGGCGAGCGGCGCUAGAAGGGUGACCACAUGAGGAUCACCCAUGU | 506 nM | 161 nM | – | –
2 | CCUAAGGACACAGGAUAUAGCGUGGUGGCUAGACUCCAACGGCGAGCGGCGCUAGAAGGGUGACCACAUGAGGAUCACCCAUGU | 553 nM | 193 nM | – | –
3 | CCUCAGUAAGGAUAUCAGCUUAAGGAGGUGGUAAAGAGAGCUGAGAAGGUACAUGAGGAUCACCCAUGUUAAAA | – | – | 91.1 nM | 227 nM
4 | CCUCCCUGAGGAUAUCCACCCUCAUACAUGAGGAUCACCCAUGUUCAUCCGUGGCUACCCGGAGAAGGCAGCUCUG | – | – | 57.8 nM | 49.7 nM
5 | CCUCCUGCAAAGGAUAUCGCGCGGUGACGCUGUCGAGAAGGUUGUACAUGAGGAUCACCCAUGUGGUAUAAGAU | – | – | 202 nM | 472 nM
6 | CCUCGACAUGAGGAUCACCCAUGUAAGGAUAUUCUAGGACGUGUUUUUCGUAGCUUUAGAAGAAGGUGCAGGUU | – | – | 49.5 nM | 175 nM
7 | CCUCGACAUGAGGAUCACCCAUGUCAGGAUAUUGUGUUUCGGGUUUUUUACCGUUAGGCAAGAAGGGAUGUGUG | – | – | 29.2 nM | 40.2 nM
8 | CCUCUACAUGAGGAUCACCCAUGUGAGGAUAUGCGAGGCACGCCCGAUGGGCGCGCCGGUAGAAGGCAUGUGGU | – | – | 23.6 nM | 49.4 nM
9 | CCUCUACAUGAGGAUCACCCAUGUGAGGAUAUGCGAGGCGCGCUCGAUGAGCGCGCCGGUAGAAGGCAUGUGGU | – | – | 23.2 nM | 49.9 nM
10 | CCUCUACAUGAGGAUCACCCAUGUGAGGAUAUGUGAGGCGCGCUCGAUGAGCGCACCGAUAGAAGGCAUGUGGU | – | – | 25.8 nM | 70.5 nM
11 | CCUGCACAUGAGGAUCACCCAUGUCAGGAUAUCUCGCCGCGAAGAGCAACACGGUAUUAGAGAAGGGACACGGG | – | – | 28.1 nM | 36.5 nM
12 | CCUGCACAUGAGGAUCACCCAUGUCAGGAUAUCUCGCCGUCGGCUUGCCGACGGUAUUAGAGAAGGGACACGGG | – | – | 29.3 nM | 26 nM
13 | CCUGGCACAUAGAAGGGUACAUGGCCUCUGCUACAUGAGGAUCACCCAUGUGCAGGAUAUGUGUGCCAGACUAUGCCGGUGUAA | – | – | 20.2 nM | 16.1 nM
14 | CCUGUGUAAGGAUAUGACAAUGGUAUCUUCGGAUACCAUUGUCAGAAGGUACAUGAGGAUCACCCAUGUAACAC | – | – | 15 nM | 30.4 nM
15 | CCUGUGUGAGGAUAUGGUGUUGGAAAAAAGGAAUAGCUCCUCCAGAAGGCACAUGAGGAUCACCCAUGUCGUGG | – | – | 21.4 nM | 53.2 nM
16 | CCUUGGAUUGAGGAUAUAUGAACCUUUACGGUUGUAGAAGGCAGGACAUGAGGAUCACCCAUGUGGUGGCGCUC | – | – | 1280 nM | 1010 nM
17 | CCUUUGAAGAUCCUAGUUUUCGACAUGAGGAUCACCCAUGUGCAGGAUAUCGUGCCAGUGCUGUGCGAGAAGGGCAGUCUCUGC | – | – | 63.2 nM | 70.9 nM
18 | CCUUUGUCAGGAUAUCAGUACAGGUCGAGUUUAGACCUGUUUGAGAAGGGACAUGAGGAUCACCCAUGUAAAAC | – | – | 125 nM | 161 nM
19 | CGAAGCCAAGGAUAUACAUGAGGAUCACCCAUGUGUUCCAGGCAAGCACAGCAGCGACGUAGAAGGUGGCUUCA | – | – | 17.6 nM | 41.7 nM
20 | CGAGACCUCACAGGAUAUGCUGGACUUUGUCCAGCAGAAGGGUGAAAACAUGAGGAUCACCCAUGUAUGGUCUCCAAAUUUAAG | 195 nM | 13.2 nM | – | –
21 | CGAGAUACGCUCGUCCGAAAGGGACAUGAGGAUCACCCAUGUAGAAGGCGAUGCGCAACUCGCAUUGAGGAUAUAUACUGCAGA | – | – | 5.78 nM | 5.89 nM
22 | CGAGAUCUUGAGAAGGCAUAAUAUAUAAUACCACAUGUUUACAUGAGGAUCACCCAUGUUACCUAUGAGGAUAUCAGGAUUUCG | – | – | 18.5 nM | 16.1 nM
23 | CGAGCCGGCACUGAGGAUAUUCAUAUUUAAACAUGAGGAUCACCCAUGUAGGCCAGAAGGCCUUGGGAGAAGGCAGGUCGGCUCC | 379 nM | 27.2 nM | – | –
24 | CGAGCUGCUGUGAGGAUAUACCUAUGGAUACAUGGGUAGAAGGCACAUGAGGAUCACCCAUGUCCUGCAGCUCG | – | – | 43.2 nM | 273 nM
25 | CGAGUACAUGAGGAUCACCCAUGUUAUGAAUUGUCAGGAUAUGGAUAUUGUUGACAUGCGCCAGAAGGGACUUCUG | 27.5 nM | 20.2 nM | – | –
26 | CGAUAACAUAGUUAUCCGUAACGGACAUGAGGAUCACCCAUGUAGGAUAUGUUACUCCACGAGUAACAGAAGGACAUGAGUCUU | – | – | 19.3 nM | 95.7 nM
27 | CGAUAUGAUAGAGGAUAUGUUUAACAUGAGGAUCACCCAUGUGACAUGGGAUUAAUAUAUAACUUACAGAAGGCUAUUCAAUCG | – | – | 34.4 nM | 52.4 nM
28 | CGAUCGUUGCAGAAGGUUAUAAUUUUAUCUACAUGUUUAACAUGAGGAUCACCCAUGUUUUUGAUGAAGGAUAUGCAAGGGUCG | – | – | 6.88 nM | 7.12 nM
